What was measured:
[1] = Metabolite profiling of monkey plasma, urine and feces by radio-HPLC; assay type: in vivo, Cynomolgus monkey (Macaca fascicularis); details: Cynomolgus monkey, i.v.
Summary of the method: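 Monkey samples after i.v. [14C]-test compound, 2.0 mg/kg. Plasma at 0.1–8 h was extracted twice with ethanol and centrifuged, and extracts went to LSC and radio-HPLC. Precipitates were combusted for total radioactivity. Urine (0–8 h, 8–24 h, then 24-h intervals to 120 h) was evaporated and reconstituted in mobile phase. Feces were processed as for mouse. Isocratic acetonitrile/ammonium acetate pH 4 on RP8e, UV 230 nm with radiodetection.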

[2] = test system: human suspension hepatocytes; test: Uptake into human suspension hepatocytes; assay type: in vitro ADME
Summary of the method: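 Cryopreserved human hepatocytes in suspension, transporter function verified by the supplier. Test compound was applied at 10 μmol/L, 250 μmol/L and 10 mmol/L for 1 to 30 or 90 min. Cells were separated from buffer by the oil-layer method, and drug in both compartments was quantified over time by LC/MS/MS. Nonspecific transporter inhibition used rifampicin 20 μmol/L, cyclosporine A 20 μmol/L and quinidine 100 μmol/L.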

rat hepatocytes = test: Metabolism in cultured rat hepatocytes; assay type: in vitro ADME; details: 1 and 10 µg/mL, up to 24 h
[3] = Plasma pharmacokinetics in mouse after i.v. bolus; assay type: in vivo, mouse (NMRI); details: for level at 0.1 h / level at 0.25 h / level at 2 h: NMRI, plasma
Summary of the method: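 Male and female NMRI mice, i.v. bolus of [14C]-test compound, 2.5 mg/kg (4.2 μmol/kg). Blood was taken by exsanguination under anesthesia (n = 3/time point) and spun 2 min at 10,000g. Plasma was counted by LSC from predose to 72 h. A separate unlabeled-dose study gave plasma from predose to 8 h for parent by validated LC/MS/MS. Noncompartmental analysis was used, with clearance related to hepatic blood flow.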

[4] = NADPH-dependent metabolism by human liver microsomes; assay type: in vitro ADME; details: humans, 10 and 100 µM, up to 6 h
human hepatocytes = test: Metabolism in cultured human hepatocytes; assay type: in vitro ADME; details: 1 and 10 µg/mL, up to 24 h
[5] = Excretion of total radioactivity in monkey; assay type: in vivo, Cynomolgus monkey (Macaca fascicularis)
Summary of the method: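 Female Cynomolgus monkeys (n = 3) got a single i.v. bolus of [14C]-test compound, 2.0 mg/kg. Urine and feces were collected 0–8 h, 8–24 h, then in 24-h intervals to 120 h. Both were counted by LSC as in the mouse study, with feces dried and combusted first. Excretion was expressed as % of radioactive dose.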

[6] = Plasma pharmacokinetics in rat after i.v. bolus; assay type: in vivo, Wistar rat; details: for clearance / half-life: in vivo
Summary of the method: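 Wistar rats, intravenous bolus. Plasma was sampled at 0.1, 0.25, 0.5, 1, 2, 4 and 6 h postadministration.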

CC(C)[C@H]1C(=O)N[C@@H](CCCN=C(N)N)C(=O)NCC(=O)N[C@@H](CC(=O)O)C(=O)N[C@H](Cc2ccccc2)C(=O)N1C [cilengitide, cyclo‐(Asp‐D‐Phe‐N‐MeVal‐Arg‐Gly)]
unchanged drug in plasma, share of total drug‐related material [1]: > 85%
active uptake in human hepatocytes [2]: no active uptake
dependency of uptake on drug concentration ([2]; 10 μmol/L, 250 μmol/L and 10 mmol/L): no clear dependency on drug concentration
effect of inhibitor cocktail on distribution into hepatocytes ([2]; 20 μmol/L rifampicin, 20 μmol/L cyclosporine A, 100 μmol/L quinidine): no relevant inhibition
time after which distribution into hepatocytes was almost complete ([2]; human suspension hepatocytes): 1 to 4 min
uptake into human hepatocytes ([2]; suspension, 10 μmol/L, 250 μmol/L and 10 mmol/L): minor
metabolism by cultured hepatocytes (rat hepatocytes): poorly metabolized
clearance as share of hepatic blood flow (hbf) ([3]; female mice): 60%
level at 0.1 h ([3]; female, mouse, iv, 2.5 mg/kg): 2490 ng/mL
level at 0.25 h ([3]; female, mouse, iv, 2.5 mg/kg): 448 ng/mL
level at 2 h ([3]; female, mouse, iv, 2.5 mg/kg): 6.3 ng/mL
clearance as share of hepatic blood flow (hbf) ([3]; male mice): 105%
level at 0.1 h ([3]; male, mouse, iv, 2.5 mg/kg): 1240 ng/mL
level at 0.25 h ([3]; male, mouse, iv, 2.5 mg/kg): 439 ng/mL
level at 2 h ([3]; male, mouse, iv, 2.5 mg/kg): 8 ng/mL
clearance ([3]; mouse, in vivo, Plasma CL, value used for allometry): 63.5 mL/min/kg
Vd ([3]; mouse, in vivo, Vdss, range over both species (mouse and monkey)): 0.32 to 1.6 L/kg
AUC ([3]; mouse, in vivo, iv, 2.5 mg/kg, AUC0‐∞ of parent drug, male mice, 2.5 mg/kg i.v.): 440 ng·h/mL
Vd ([3]; mouse, in vivo, iv, 2.5 mg/kg, apparent Vdss, female mice, 2.5 mg/kg i.v.): 0.56 L/kg
Vd ([3]; mouse, in vivo, iv, 2.5 mg/kg, apparent Vdss, male mice, 2.5 mg/kg i.v.): 1.6 L/kg
clearance ([3]; mouse, in vivo, iv, 2.5 mg/kg, plasma clearance, female mice, 2.5 mg/kg i.v.): 53.3 mL/min/kg
clearance ([3]; mouse, in vivo, iv, 2.5 mg/kg, plasma clearance, male mice, 2.5 mg/kg i.v.): 94.7 mL/min/kg
half-life ([3]; mouse, in vivo, t1/2, mouse, value used for allometry): 20.4 min
metabolism by liver microsomes [4]: poorly metabolized
metabolism by cultured hepatocytes (human hepatocytes): poorly metabolized
extent of renal excretion [5]: 56%
clearance as share of hepatic blood flow (hbf) [6]: approximately 20%
level at 0.1 h ([6]; Wistar, plasma, iv, 2.5 mg/kg): 5360 to 5870 ng/mL
clearance [6]: 16.3 mL/min/kg
half-life [6]: 30 min
clearance ([6]; iv, 2.5 mg/kg): ~16.3 mL/min/kg
half-life ([6]; iv, 2.5 mg/kg): 14.4 to 30 min
